Reference: paper PMC6265067 (Nature, 2018)

Legend:
AtSMXL7-YFP = assay: SMXL7-YFP level in tobacco epidermal cells; format: cell-based, Arabidopsis thaliana, expressed in Nicotiana benthamiana; conditions: co-expressed with D14-CTH-mCherry; 10 μM GR24, 120 min; n=7 nuclei; p = 4.401×10^−2
D14 / D3 = assay: AlphaScreen assay of GST-D14 / His-D3 interaction in response to GR24; format: binding, O. sativa; conditions: increasing GR24, pH 6.5, mean ± s.d. of biological triplicates
Method in brief: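 GST-D14 is held on glutathione donor beads and His-D3 (ASK1-D3 complex, 1 μM) on anti-6xHis acceptor beads, both at 5 μg/ml. D14 at 100–500 nM. Buffer is 50 mM MES, 150 mM NaCl, 1 mM DTT, 0.1 mg/ml BSA. GR24 is titrated. Signal is read at 520–620 nm after 680 nm excitation, averaged over three experiments.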

D53-D2 / D14 = assay: AlphaScreen assay of D53-D2-D14 interaction; format: binding, O. sativa; conditions: DMSO control, mean ± s.d. of biological triplicates
Method in brief: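 AlphaScreen proximity read. The GST-tagged partner sits on glutathione donor beads and the His-tagged partner on anti-6xHis acceptor beads (5 μg/ml each). Uses 100–500 nM D14 or D53 and 1 μM ASK1-D3 in 50 mM MES pH 6.5, 150 mM NaCl, 1 mM DTT, 0.1 mg/ml BSA. Excitation 680 nm, emission 520–620 nm. Peptide reactions carry matched DMSO; DMSO-only serves as control.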

D14 / D53-D2 = assay: GST-pulldown of D14 and D53-D2 in the presence of D3-CTH; format: binding, O. sativa; conditions: in the presence of GR24, repeated thrice
Method in brief: (§1)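 GST-tagged bait (~20–40 μg) and His-tagged or untagged prey (~10–25 μg) were incubated with GST beads for 30 min at 4 °C in 40 mM Tris-HCl pH 7, 100 mM NaCl, 2 mM DTT, 0.01% BSA. GR24 was at 20–100 μM with acetone as control. Beads were washed in 250 mM NaCl buffer with 0.01% Tween 20 and eluted with SDS sample buffer or 5 mM glutathione. Read-out: SDS-PAGE with Ponceau or anti-GST/anti-His Western.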

D14 [1] = molecular target: T1, D14 (Oryza sativa subsp. japonica, UniProt Q10QA5); assay: AlphaScreen competition of D3-CTH peptide with His-D3 for binding GST-D14; parameters: species or system O. sativa; conditions: 10 μM GR24 (saturating), dose-dependent, 50 mM MES pH 6.5, 150 mM NaCl, 1 mM DTT, 0.1 mg/ml BSA, mean ± s.d. of biological triplicates
T1 sequence (Q10QA5 52-318): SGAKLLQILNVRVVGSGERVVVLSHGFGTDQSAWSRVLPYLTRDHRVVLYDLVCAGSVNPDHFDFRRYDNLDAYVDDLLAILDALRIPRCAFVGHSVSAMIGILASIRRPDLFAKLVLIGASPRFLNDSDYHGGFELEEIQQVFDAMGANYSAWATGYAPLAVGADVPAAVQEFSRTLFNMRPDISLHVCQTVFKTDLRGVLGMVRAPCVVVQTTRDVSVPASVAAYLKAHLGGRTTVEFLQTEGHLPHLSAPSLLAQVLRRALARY

D14-D3-ASK1 = format: binding, O. sativa (ASK1: A. thaliana); conditions: for complex formation with D14-D3-ASK1: in the presence of GR24 (100–200 μM)
Method in brief: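 Purified proteins (20–50 μM) were preincubated for 1 h at 4 °C with 100–200 μM GR24, or with acetone as control, in 20 mM HEPES pH 7.0, 150 mM NaCl, 2 mM DTT. Samples were run on Superdex-200 Increase 10/300 at 0.5 mL/min. Fractions of 0.5 ml were analysed by SDS-PAGE with Coomassie staining; repeated at least three times.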

D14 [2] = molecular target: T1, D14; assay: YLG hydrolysis assay; format: biochemical, O. sativa
Method in brief: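 Recombinant rice D14 (residues 52–318, SUMO tag cleaved) at 1–2 μg, with co-expressed ASK1-D3 complex and D53-D2, plus YLG. Buffer is 50 mM MES pH 6.5, 150 mM NaCl, 1 mM DTT under plate seal. Fluorescence (ex 480/em 520 nm) is read every 10 s over 50–60 min and converted to fluorescein concentration via a standard curve before curve fitting. Repeated at least three times.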

D14 [3] = molecular target: T1, D14; assay: Pull-down assay with GST-tagged D53-N, D53-D1 or D53-D2 and His-D14; format: binding, O. sativa; conditions: GST-tagged D53 domains, GR24
Method in brief: as §1

D53 = D53 stability in a reconstituted cell-free system; format: biochemical, O. sativa (extract: Arabidopsis seedlings); conditions: max2–1 seedling extract; 10 μM GR24; 22 °C

CC1=C[C@H](O/C=C2/C(=O)O[C@@H]3c4ccccc4C[C@H]23)OC1=O [GR24]
SMXL7 reduction upon GR24 treatment (AtSMXL7-YFP): 11.8%
D3-D14 interaction (D14 / D3): GR24-dependent D3-D14 interaction

D3_708–720: 13aa D3 peptide (RFEVQLNSRQIDD; UniProt Q5VMP0 708-720, looked up, fragment)
promotion of D53-D2-D14 interaction (D53-D2 / D14): did not stimulate binding

D3_693–707: 15aa D3 peptide (ENDLMFTEMRAESWL; UniProt Q5VMP0 693-707, looked up, fragment)
promotion of D53-D2-D14 interaction (D53-D2 / D14): did not stimulate binding

D3-CTH peptide: 28 amino acids D3-CTH peptide (28aa, D3_693–720), O. sativa (ENDLMFTEMRAESWLRFEVQLNSRQIDD; UniProt Q5VMP0 693-720, looked up, fragment)
stimulation of D14 and D53-D2 pulling down each other (D14 / D53-D2): able to stimulate D14 and D53-D2 to pull down each other in the presence of GR24
promotion of D53-D2-D14 interaction (D53-D2 / D14): elicited the same effect in a dose-dependent manner
competition with D3 for binding D14 (D14 [1]): able to compete with D3 for binding D14

CCOC(=O)c1ccccc1-c1c2ccc(=O)cc-2oc2cc(OC3C=C(C)C(=O)O3)ccc12 (stereo not shown) [YLG, Yoshimulactone Green, reference compound]
complex assembly among D14, D3-ASK1 and D53-D2 (D14-D3-ASK1; Superdex-200, in the presence of YLG): can induce complex assembly among D14, D3-ASK1, and the D53-D2 domain

B1: D53 D2 domain: D53 D2 domain (D53-D2, 718–1,131) (protein)
chain: NSDLSNYKLLVERLFKVVGRQEEALSAICESIVRCRSTESRRGPNRNDIWLCFHGSDSMAKKRIAVALAELMHGSKDNLIYLDLNLQDWDDSSFRGKTGIDCIVEQLSKKRQSVLFLDNIDRADCLVQDSLSDAIKSGRFQDMRGKVVDINDSIVVLSRSMIQGSKNGLEEGLSFSEEKILATRGHRLKILVEPGRAITSGCPSGKVVVSPRHFLTKIQASLCSGSISKRKLSISDDQEKLQESPSSSKRLHRTSSVPFDLNLPVDEDEPLDADDDSSSHENSYGNTEKSIDALLHSVDGSINFKPFDFDKLADDMLQEFSNILRKNLGSECMLEIDVGAMEQILAAAWKSEEDRKPVPTWLEQVFARSLDELKLKRKHVSSSTLRLVACEDTVPAVKGDGLGVLLPPRIILDC
modifications: left off: GST, end not stated, kept
complex formation with D14-D3-ASK1 (D14-D3-ASK1; Superdex-200): can form a stable complex with D14-D3-ASK1 in the presence of GR24
requirement for stable association with D14 (D14-D3-ASK1; Superdex-200, ± ASK1-D3, GR24): stably associated with D14 only in the presence of D3 and GR24
effect on D3-ASK1-arrested D14 kinetics (D14 [2]; D14 + ASK1-D3, D53-D2 at two concentrations): little change in the enzymatic kinetics
binding D14 (D14 [3]): solely responsible for binding D14 in a GR24-dependent manner

B2: D53: Full length D53 (O. sativa), expressed as a GST fusion protein (protein)
chain: MPTPVAAARQCLSPAAVPALDAAVASSRRRAHAQTTSLHLISSLLAPPAPPLLRDALARARSAAYSPRVQLKALDLCFAVSLDRLPSVSASSSSSGAADEPPVSNSLMAAIKRSQANQRRNPDTFHFYHQAATAQTPAAVKVELSHLVLAILDDPVVSRVFAEAGFRSGDIKLAILRPAPPMPLLGRLPTRTRPPPLFLCSFAAADDADVPSPAGNLAGAGEENCRRIAEILSRGRNPMLVGVGAASAADDFAAASPYRIIHVDPNTIDRSDLGVAAAMASATSGLIISIGDLKQLVPDEDAEAQEKGRRVVAEVTRVLETHSKVGRVWVMGWSATYETYLAFLSKFPLVDKDWDLQLLPITAVHAAATAGPAAAAAGLMPPATTVAAFSKPAASLMDSFVPFGGFLCDNYEENSLTANSCPQALRCQQCNDKYEQEVATIISASGITAEDHHQGGLPSLLQNGSMMGPNNGFDPVKARDDRMVLNSKILNLRKKWNEYCLRLHQDHQRINRDPYKPFPRYIGVPTDKERSANSSKGSESVGVQKDVIKPCAVSAVHSSSTARPISSPSVTNKRNEDLVLNLQARHSKSDENLQERGMQSQHGTLSNVDNPDDHVSPSSAAPVETDLVLGTPRECSSKGSSSTCSKRVEDSERSVHLVPKKVDDLNLKHPQLSVQPNSCSWSSINVGKTSHSTLHSVASGGFSAFGQWQKRSPLAAQNSDLSNYKLLVERLFKVVGRQEEALSAICESIVRCRSTESRRGPNRNDIWLCFHGSDSMAKKRIAVALAELMHGSKDNLIYLDLNLQDWDDSSFRGKTGIDCIVEQLSKKRQSVLFLDNIDRADCLVQDSLSDAIKSGRFQDMRGKVVDINDSIVVLSRSMIQGSKNGLEEGLSFSEEKILATRGHRLKILVEPGRAITSGCPSGKVVVSPRHFLTKIQASLCSGSISKRKLSISDDQEKLQESPSSSKRLHRTSSVPFDLNLPVDEDEPLDADDDSSSHENSYGNTEKSIDALLHSVDGSINFKPFDFDKLADDMLQEFSNILRKNLGSECMLEIDVGAMEQILAAAWKSEEDRKPVPTWLEQVFARSLDELKLKRKHVSSSTLRLVACEDTVPAVKGDGLGVLLPPRIILDC
modifications: left off: GST, end not stated, kept
complex formation with D14-D3-ASK1 (D14-D3-ASK1; Superdex-200): can form a stable complex with D14-D3-ASK1 in the presence of GR24
effect on D14 inhibited by D3 C-terminal peptide (D14 [2]; D14 + D3-CTH, initial reaction and slow linear phase): robustly blocked the inhibition of the enzymatic activity of D14 by the D3 C-terminal peptide

B3: C-terminally truncated D3 mutant protein: D3ΔCTH (O. sativa, residues 1–693) co-expressed with ASK1 (protein, UniProt Q5VMP0 1-693, looked up, fragment)
chain: MAEEEEVEEGRSSSSAILDLPEPLLLHILSFLTDVRSRHRAALACGRMRAAERATRSELSLRGDPRSPGFLFLSHAFRFPALEHLDLSLVSPWGHPLLSSVPPCGGGGGGAPSASSSSGMNVYHPEAISEQNAFIAARLAGCFPAVTSLAVYCRDPTTLANLTPHWQASLRRVKLVRWHQRPPTLPDGADLEPLLETCAALRELDLSEFYCWTEDVVRALTTHPSATAALTHLDLGLAAATDGFKSSELGPIAASCPNLRKLVAPCLFNPRFSDCVGDDALLSLATSCPRLTVLRLSEPFEAAANIQREEAAITVAGLVAFFAALPALEDFTMDLQHNVLEAAPAMEALARRCPRIKFLTLGSFQGLCKASWLHLDGVAVCGGLESLYMKNCQDLTDASLAAIGRGCRRLAKFGIHGCDLVTSAGIRRLAFTLRPTLKEVTVLHCRLLHTAECLTALSPIRDRIESLEINCVWNTTEQPCSVANGTTTECDPEDDELGEVYESAAKKCRYMEFDDLGSWEMLRSLSLWFSAGQLLSPLISAGLDSCPVLEEISIKVEGDCRTCPRPAPRTIFGLSDLAGFPVLAKMKLDLSEAVGYALTAPTGQMDLSLWERFYLHGIESLQTLYELDYWPPQDKDVHHRSLTLPAVGLIQRCVGLRKLFIHGTTHEHFMTFFLSIPNLRDMQLREDYYPAPE
modifications: co-expressed with ASK1
ternary complex with D14 and D53-D2 (D14-D3-ASK1; sizing column, D14-GR24, D53-D2): could neither form a ternary complex with D14 and D53-D2 on a sizing column
restoration of D53-degrading activity of max2–1 extracts (D53): nor restore the D53 degradation activity of the max2–1 extracts
